Compounds with a hit are over-represented: about 2.5% of the library has one in this group of screens.
SIAE primary: human SIAE inhibitors, primary screen, biochemical, fluorescence polarization, FP-Rh probe, 1536-well HTS. AID 1053197, 2014. 370,000 compounds, 0.69% hits. SIAE FP-Rh probe binding. inhibition, % at 9.66 µM;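 active = inhibition above a cutoff: mean of compounds within the control limits plus 3 SD of those, cut at about 17% in these data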;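 also: 0% = plate median of compound wells and 100% = probe without SIAE protein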
PRMT1 FP inh: PRMT1 methyltransferase inhibitors, primary screen, biochemical, fluorescence polarization | AID 652257, 2013 | Protein arginine N-methyltransferase 1 (Homo sapiens), Q99873 | inhibition, % at 2.79 µM | 370,000 compounds, 1.3% hits | recombinant PRMT1, activity-based probe fluorescence polarization;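 active = inhibition above about 21% made by adding two undisclosed values, limit read from the data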
TCR-CD3 inh: inhibitors of human TCR-CD3 interaction, primary screen, biochemical, fluorescence, TAMRA-labeled TCR probe; T-cell receptor (TCR); inhibition, % at 9.4 µM; 360,000 compounds, 0.37% hits; in the data active = inhibition above about 19%;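 also: recombinant mutant TCR 2C K166C tagged with TAMRA read by polarization; 0% = receptor in buffer alone and 100% = receptor with positive control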
mABHD4 FP: ABHD4 inhibitors, primary screen, biochemical, fluorescence polarization, mouse; AID 720543, 2013; purified mABHD4, FP-Rh probe fluorescence polarization; 370,000 compounds, 0.54% hits; inhibition, % at 8.92 µM;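 active = inhibition exceeding the mean over every tested compound plus 3 SD, cut at about 30% in these data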;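 also: 0% = plate median of compound wells and 100% = S159A mutant with DMSO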
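Test system: mABHD4 protein; Read-out basis: % inhibition; Incubation: 45 min + 60 min at 25 °C; Repeats: single replicate; Technique: fluorescence polarization with parallel and perpendicular emission, 525/598 nm; Compound: 8.92 µM, single dose; Benchmarks: full inhibition S159A mutant plus DMSO, zero as sample-well median.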
HTRA1 inhibitor: HTRA1 serine protease inhibitors, primary screen, biochemical, fluorescence polarization, HTS. inhibition, % at 5.96 µM. recombinant HTRA1, FP-rhodamine activity-based probe. AID 504803, 2011. 340,000 compounds, 0.5% hits; in the data active = inhibition above about 36%;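 also: 0% = enzyme with DMSO and 100% = wells lacking enzyme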
Target sequence (Q92743 whole entry, looked up): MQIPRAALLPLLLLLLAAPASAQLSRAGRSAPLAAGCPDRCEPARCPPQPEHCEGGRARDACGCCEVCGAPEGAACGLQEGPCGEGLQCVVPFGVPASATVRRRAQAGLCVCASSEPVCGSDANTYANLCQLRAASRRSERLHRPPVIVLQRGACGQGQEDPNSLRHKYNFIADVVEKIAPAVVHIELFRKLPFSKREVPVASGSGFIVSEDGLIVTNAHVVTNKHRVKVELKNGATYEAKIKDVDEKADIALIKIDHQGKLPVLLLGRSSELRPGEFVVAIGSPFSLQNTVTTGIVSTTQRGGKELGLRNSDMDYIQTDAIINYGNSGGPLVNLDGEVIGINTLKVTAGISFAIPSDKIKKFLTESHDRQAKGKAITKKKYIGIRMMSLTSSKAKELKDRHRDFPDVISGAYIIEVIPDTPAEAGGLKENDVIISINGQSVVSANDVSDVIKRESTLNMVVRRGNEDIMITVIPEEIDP
SIAE confirm: human SIAE inhibitors, retest, confirmation, biochemical, fluorescence polarization, FP-Rh probe, triplicate. shares compounds with SIAE primary. SIAE FP-Rh activity-based probe. inhibition, % at 9.66 µM. 2,300 compounds, 13% hits;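 active = mean inhibition of the replicates above the hit cutoff set in the primary screen, cut at about 17% in these data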;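 also: 0% = SIAE with DMSO and probe and 100% = probe without SIAE; inhibitors lower polarization as more probe stays unbound to SIAE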
* hit, by the source's call; x = not tested or not shown.

SMILES	SIAE primary	PRMT1 FP inh	TCR-CD3 inh	mABHD4 FP	HTRA1 inhibitor	SIAE confirm
COc1ccc(CN2CCCC(C(=O)c3ccc(Cl)cc3)C2)c(OC)c1 (centres undefined)	18*	-2	7	1	2	-4
CC[C@H](C(N)=O)N1CCCC1=O	-1	-4	x	2	x	x
CCC(C)c1cnc(CC(C)C)c(=O)n1O (centres undefined)	0	0	2	2	x	x
CN(C(=O)Cc1ccc2c(c1)OCO2)C1CCCN(Cc2ccccc2F)C1 (centres undefined)	23*	-1	2	-4	1	2
CC(=O)n1cc(C=C2C(=O)NC(=O)NC2=O)c2ccccc21	-5	12	-3	-3	5	x
C=CCN1C[C@H](C)N(C(c2ccc(C(=O)N(CC)CC)cc2)c2cccc(OC)c2)CC1C (some centres undefined)	3	-7	-4	-6	x	x
CCCCCC[N+](=O)[O-]	-1	0	2	-2	2	x
COC(=O)C1C(c2ccccc2)CC2CCC1N2C (centres undefined)	-3	0	-1	7	x	x
COc1ccc2nc(-c3ccc(CN4CCC(n5c(=O)[nH]c6cc(Cl)ccc65)CC4)cc3)c(-c3ccccc3)nc2c1	-13	0	7	-18	x	x
C/C(=N\N1CCCCCC1)c1c(O)n(-c2ccccc2)c(=O)[nH]c1=O	50*	1	-5	-17	-1	5
CNC(=O)O/N=C/c1nn(C(=O)C(C)(C)C)cc1Br	17*	-2	-4	0	22	2
O=C1NCN(c2ccccc2)C12CCN(C(CCc1ccccc1)c1nnnn1C1CCCC1)CC2 (centres undefined)	-5	-2	-2	-8	x	x
CCOC(=O)[C@]12Cc3cc(C)ccc3[C@H]1N(C)C(=O)c1cc(OC)ccc12	-2	-4	-6	-11	x	x
NP(=O)(OCCCc1ccccc1)Oc1ccc(Cl)cc1 (centres undefined)	49*	0	-2	-2	-4	46*
O=c1[nH]c(O)c(N=Nc2ccc3c(c2)OCCO3)c(=O)[nH]1	17*	-2	4	-2	4	1
O=C(c1ccc2c(c1)N(Cc1ccc(F)cc1)CCS2)N1CCC2(CC1)OCCO2	18*	1	-3	4	2	2
Cc1cc(C)cc(N2C(=O)NC(=O)/C(=C\c3cccn3-c3ccccc3)C2=O)c1	-4	5	2	-4	2	x
Cn1cc(C=C2C(=O)NC(=O)NC2=O)c2ccccc21	47*	11	3	5	3	-22
CCS(=O)(=O)CCSP(=O)(OC)OC	34*	8	-5	-6	2	49*
O=[N+]([O-])c1ccc(C(c2ccc([N+](=O)[O-])cc2)c2ccc([N+](=O)[O-])cc2)cc1	-13	2	7	-1	-24	x
c1ccc2nc(N3CCNCC3)ccc2c1	2	-2	6	1	11	x
CN(C)C(CNC(=O)Cc1c(Cl)cccc1Cl)c1ccccc1 (centres undefined)	17*	-3	-4	8	-4	4
Cc1cc(Br)cn2c(CC(=O)N3CCCCC3)c(-c3ccc(F)cc3)nc12	0	3	1	-1	x	x
NP(=O)(OCCCc1ccccc1)Oc1ccccc1Cl (centres undefined)	57*	-1	8	2	11	54*
N#C/C(=C\c1ccc(O)cc1)C(=O)O	4	3	-6	-2	4	x
CC(C)CCOP(N)(=O)Oc1ccccc1Cl (centres undefined)	39*	0	-4	2	2	30*

Screening data: PubChem BioAssay, The Scripps Research Institute Molecular Screening Center
